Screens: PubChem BioAssay, Broad Institute
The list is a sample of the results.
PGC1a acetyl up: raises PGC1a acetylation signal in U2OS cells | U2OS PGC1a acetylation AlphaScreen, overnight | activation, % at 15.6 µM | hit rate 0.21% among 350,000 | AID 651723;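 active = every replicate reaching activation of at least 50%, whatever the mean replicate activation; inconclusive = replicates that disagree or another doubt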;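 also: hits raise the AlphaScreen acetylation signal above neutral controls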
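System – flag-PGC1a/GCN5 U2OS cells · Quantity – 7000 U2OS cells per well · Signal – AlphaScreen proximity luminescence, anti-acetyl-lysine antibody · Schedule – overnight compound treatment, 37 °C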
Hep G6PC suppr: PGC-1a acetylation activators affecting G6PC expression in hepatocytes; shares compounds with PGC1a acetyl up; primary mouse hepatocytes, G6PC mRNA qPCR, forskolin; G6PC suppression (normalized activity, % of positive control; higher = more suppression), % at 26 µM; 240 tested, under 10 active;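 active = dose curves showing G6PC suppression whose half-maximal dose is at most twice the top valid dose; inconclusive = flat curves with moderate negative activity, or unreliable fits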;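 also: G6PC expression relative to GAPDH housekeeping gene as delta delta Ct; 0% = median of neutral control wells and 100% = median of positive control wells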
PCK1 hep suppr: PGC-1a acetylation activator altering hepatocyte PCK1 expression. shares compounds with PGC1a acetyl up. primary mouse hepatocytes, PCK1 mRNA qPCR, forskolin-stimulated. PCK1 expression decrease, unspecified at 26 µM. 230 tested, under 10 active. AID 743465;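 active = compounds lowering PCK1 expression whose fitted half-maximal concentration is at most twice the top tested dose; inconclusive = flat fit with moderate opposite-direction effect, or poor fit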;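 also: values are delta delta Ct of PCK1 relative to GAPDH; higher delta delta Ct means lower PCK1 expression so positive values indicate hits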
PGC1a hep suppr: PGC-1a acetylation activators affecting PGC-1a expression in hepatocytes; max activity (PGC-1a expression decrease), %; shares compounds with PGC1a acetyl up; AID 743467; primary mouse hepatocytes, PGC-1a mRNA qPCR, forskolin; top dose 26 µM; 240 tested, under 10 active;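 active = compound lowering PGC-1a expression with fitted half-maximal concentration at most twice its top tested dose; inconclusive = flat curve with moderate opposite-direction effect, or poor fit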;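 also: 0% = neutral control wells median and 100% = positive control wells median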
The depositor's hits bear a star; i = inactive; ? = inconclusive.

SMILES	PGC1a acetyl up	others
O=C1NCN(c2ccccc2)C12CCN(C(c1cccc3ccccc13)c1nnnn1C1CCCCC1)CC2 (centres undefined)	67.5*	Hep G6PC suppr=-9.2;PCK1 hep suppr=44.8;PGC1a hep suppr=?
C[C@H]1[C@@H](OS(=O)(=O)O)C[C@@H]2C[C@H]([C@@H](O)c3cc(=O)[nH]c(=O)[nH]3)NC3=NC[C@H]1N32	-93.5
CCC1CN2CCc3cc(OC)c(OC)cc3C2CC1CC1NCCc2c1[nH]c1ccc(O)cc21 (centres undefined)	-70.5
CC1CC(C)(O)CC(C(O)CC2CC(=O)NC(=O)C2)C1=O (centres undefined)	-76.9
CC[C@H](C)[C@@H]1NC(=O)CNC(=O)c2csc(n2)[C@H](C(C)(C)O)OC(=O)C(C)(C)[C@H](CCCC(C)(Cl)Cl)OC(=O)c2csc1n2	-59.7
CCOC(=O)C1=Nc2ccccc2/C1=C\c1c(O)n(C)c(=O)n(C)c1=O	-43.0
CC1CCC/C=C/C2CC(O)CC2C(O)/C=C/C(=O)O1 (centres undefined)	-72.6
CC(=O)OC1CC2OC3C=C(C)CCC3(C)C1(C)C21CO1 (centres undefined)	-87.2
COc1cccc(C(c2nnnn2C2CCCCC2)N2CCC3(CC2)C(=O)NCN3c2ccccc2)c1OC (centres undefined)	71.6*
CN(C)CCN=Cc1c(O)n(Cc2ccco2)c(=O)[nH]c1=O	82.2*
CNc1cc(Cl)c2nonc2c1[N+](=O)[O-]	-68.2
CCCCN1C(=O)NC(=O)C2(Cc3c(nc4c(C)cccn4c3=O)N3CCc4ccccc4C32)C1=O (centres undefined)	67.6*
CSCCC(c1nnnn1-c1c(C)cccc1C)N1CCC(n2c(=O)[nH]c3ccccc32)CC1 (centres undefined)	89.2*	Hep G6PC suppr=i;PCK1 hep suppr=775;PGC1a hep suppr=148.8
CC1CCCN(CC(=O)N2CCCc3ccccc32)C1 (centres undefined)	-43.3
CC(C)(C)n1nnnc1C(CCc1ccccc1)N1CCC2(CC1)C(=O)NCN2c1ccccc1 (centres undefined)	71.5*
CC1=CC2OC3CC4OC(=O)C=CC=CC(=O)OCCC(C)C(O)C(=O)OCC2(CC1)C4(C)C31CO1 (centres undefined)	-77.4
C=C1C(=O)OC2CC(C)C3C=CC(=O)C3(C)C(O)C12 (centres undefined)	-42.3
C[C@H]1CCC/C=C/C2C[C@H](O)CC2[C@H](O)/C=C/C(=O)O1 (some centres undefined)	-72.2
CC(=O)O[C@H]1C[C@@H]2OC3C=C(C)CCC3(C)[C@@]1(C)[C@@]21CO1 (some centres undefined)	-83.8
Cc1cccc(C)c1-n1nnnc1C(c1cccs1)N1CCC(n2c(=O)[nH]c3ccccc32)CC1 (centres undefined)	?	Hep G6PC suppr=401.5;PCK1 hep suppr=251;PGC1a hep suppr=377.3
CC(N)C(=O)NC1C2C(=C(O)CC(O)C2O)C(=O)OC1(C)C(Cl)Cl (centres undefined)	-74.0
C=C1C(=O)OC2C1CCC(C)C1(O)C=CC(=O)C21C (centres undefined)	115.4*
CC1=CC2OC3CC4OC(=O)C=CC=CC(C(C)O)OCC(O)C5(C)OC5C(=O)OCC2(CC1O)C4(C)C31CO1 (centres undefined)	-87.1
O=c1[nH]c(=S)n(Cc2ccco2)c(O)c1C=NCc1cccs1	-41.2
CC12CCC(O)CC1CCC1C2CCC2(C)C(C3=CC(=O)OC3)CCC12O (centres undefined)	-79.9
SMILES	PGC1a acetyl up	others
COc1ccc(Oc2cc(NC(=O)c3nn(C)cc3[N+](=O)[O-])cc([N+](=O)[O-])c2)cc1	-78.1
CC(O)C1C=CC=CC(=O)OC2CC3OC4C5OC5(C)C(O)CC4(COC(=O)C(O)C(C)CCO1)C2(C)C31CO1 (centres undefined)	-86.9
CC1CCC[C@H](O)CCCCCc2cc(O)cc(O)c2C(=O)O1 (some centres undefined)	-46.8
O=c1[nH]c2ccccc2n1C1CCN(C(CCc2ccccc2)c2nnnn2Cc2ccccc2)CC1 (centres undefined)	-103.5
CN1C(=O)/C(=C\c2ccc(N3CCCCC3)o2)C(=O)NC1=S	53.9*
Cc1ccc2c(c1)CC1(CN2C)C(=O)NC(=O)N(C(C)C)C1=O (centres undefined)	50.8*
Cc1ccc(OC(=O)N(C)C[C@H]2OCc3ccccc3-c3c(n(C)c4ccccc34)C(=O)N([C@H](C)CO)C[C@H]2C)cc1	228.8*	Hep G6PC suppr=91.8;PCK1 hep suppr=101;PGC1a hep suppr=157.7
